Source: ChEMBL document CHEMBL2407075, “Sulphonamido-quinoxalines: search for anticancer agent” (Eur J Med Chem, 2013)

Columns and labels:
COLO 205 = assay: Growth inhibition of human COLO205 cells at 10 uM after 48 hrs by sulforhodamine B assay; assay type: functional; conditions: COLO 205, 48 h, read-out: GI
Method in brief: (§1)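 Single-dose NCI-60 prescreen at 10 µM for 48 h at 37 °C and 5% CO2, using cells grown in RPMI 1640 with 5% FBS and 2 mM glutamine. Protein was measured by SRB after TCA fixation: 10% final for adherent lines, 16% for suspension lines. Absorbance was read at 515 nm. Percent growth inhibition was obtained by subtracting percent growth from 100.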

SNB-75 = assay: Growth inhibition of human SNB75 cells at 10 uM after 48 hrs by sulforhodamine B assay; assay type: functional; conditions: SNB-75, 48 h, read-out: GI
Method in brief: (§2)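 Single-dose screen at 10 µM across the NCI 60 panel. Cells in RPMI 1640 with 5% FBS and 2 mM L-glutamine, plated at 5000–40,000/well and preincubated 24 h at 37 °C, 5% CO2. Drug in DMSO, 48 h exposure. Fixed with TCA, stained with SRB, A515 read. Percent growth is taken relative to untreated control, and inhibition is 100 minus growth.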

SW-620 = assay: Growth inhibition of human SW620 cells at 10 uM after 48 hrs by sulforhodamine B assay; assay type: functional; conditions: SW-620, 48 h, read-out: GI; method in brief: as §2
OVCAR-8 = assay: Growth inhibition of human OVCAR8 cells at 10 uM after 48 hrs by sulforhodamine B assay; assay type: functional; conditions: OVCAR-8, 48 h, read-out: GI; method in brief: as §2
UACC-62 = assay: Growth inhibition of human UACC62 cells at 10 uM after 48 hrs by sulforhodamine B assay; assay type: functional; conditions: UACC-62, 48 h, read-out: GI; method in brief: as §2
MCF7 = assay: Growth inhibition of human MCF7 cells at 10 uM after 48 hrs by sulforhodamine B assay; assay type: functional; conditions: MCF7, 48 h, read-out: GI; method in brief: as §2
SK-MEL-28 = assay: Growth inhibition of human SK-MEL-28 cells at 10 uM after 48 hrs by sulforhodamine B assay; assay type: functional; conditions: SK-MEL-28, 48 h, read-out: GI; method in brief: as §2
SK-MEL-5 = assay: Growth inhibition of human SK-MEL-5 cells at 10 uM after 48 hrs by sulforhodamine B assay; assay type: functional; conditions: SK-MEL-5, 48 h, read-out: GI; method in brief: as §2
SF-539 = assay: Growth inhibition of human SF539 cells at 10 uM after 48 hrs by sulforhodamine B assay; assay type: functional; conditions: SF-539, 48 h, read-out: GI; method in brief: as §2
HT-29 = assay: Growth inhibition of human HT-29 cells at 10 uM after 48 hrs by sulforhodamine B assay; assay type: functional; conditions: HT-29, 48 h, read-out: GI
Method in brief: (§3)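 NCI-60 one-dose primary screen at a single 10 µM concentration. Cells in RPMI 1640 with 5% FBS, preincubated 24 h at 37 °C, 5% CO2. Drug exposure 48 h, then TCA fixation, SRB staining and absorbance at 515 nm. Percent growth calculated against time-zero and untreated control wells, then converted to percent growth inhibition.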

MDA-MB-468 = assay: Growth inhibition of human MDA-MB-468 cells at 10 uM after 48 hrs by sulforhodamine B assay; assay type: functional; conditions: MDA-MB-468, 48 h, read-out: GI; method in brief: as §2
OVCAR-4 = assay: Growth inhibition of human OVCAR4 cells at 10 uM after 48 hrs by sulforhodamine B assay; assay type: functional; conditions: OVCAR-4, 48 h, read-out: GI; method in brief: as §2
OVCAR-3 = assay: Growth inhibition of human OVCAR3 cells at 10 uM after 48 hrs by sulforhodamine B assay; assay type: functional; conditions: OVCAR-3, 48 h, read-out: GI; method in brief: as §2
HCT-116 = assay: Growth inhibition of human HCT116 cells at 10 uM after 48 hrs by sulforhodamine B assay; assay type: functional; conditions: HCT-116, 48 h, read-out: GI; method in brief: as §3
[1] = Growth inhibition of human HCC2998 cells at 10 uM after 48 hrs by sulforhodamine B assay; assay type: functional; conditions: HCC 2998, 48 h, read-out: GI; method in brief: as §3
[2] = Growth inhibition of human NCI-ADR-RES cells at 10 uM after 48 hrs by sulforhodamine B assay; assay type: functional; conditions: read-out: GI; method in brief: as §2
A549 = assay: Growth inhibition of human A549/ATCC cells at 10 uM after 48 hrs by sulforhodamine B assay; assay type: functional; conditions: A549, 48 h, read-out: GI; method in brief: as §1
K562 = assay: Growth inhibition of human K562 cells at 10 uM after 48 hrs by sulforhodamine B assay; assay type: functional; conditions: K562, 48 h, read-out: GI; method in brief: as §2
BT-549 = assay: Growth inhibition of human BT549 cells at 10 uM after 48 hrs by sulforhodamine B assay; assay type: functional; conditions: BT-549, 48 h, read-out: GI; method in brief: as §1
HCT-15 = assay: Growth inhibition of human HCT15 cells at 10 uM after 48 hrs by sulforhodamine B assay; assay type: functional; conditions: HCT-15, 48 h, read-out: GI; method in brief: as §3
Malme-3M = assay: Growth inhibition of human MALME-3M cells at 10 uM after 48 hrs by sulforhodamine B assay; assay type: functional; conditions: read-out: GI; method in brief: as §2
NCI-H226 = assay: Growth inhibition of human NCI-H226 cells at 10 uM after 48 hrs by sulforhodamine B assay; assay type: functional; conditions: NCI-H226, 48 h, read-out: GI; method in brief: as §2
NCI-H522 = assay: Growth inhibition of human NCI-H522 cells at 10 uM after 48 hrs by sulforhodamine B assay; assay type: functional; conditions: NCI-H522, 48 h, read-out: GI; method in brief: as §2
[3] = Oral bioavailability in human; assay type: ADME, organism-based; conditions: in silico prediction
RPMI-8226 = assay: Growth inhibition of human RPMI8226 cells at 10 uM after 48 hrs by sulforhodamine B assay; assay type: functional; conditions: RPMI-8226, 48 h, read-out: GI; method in brief: as §2
A498 = assay: Growth inhibition of human A498 cells at 10 uM after 48 hrs by sulforhodamine B assay; assay type: functional; conditions: A498, 48 h, read-out: GI; method in brief: as §1
UACC-257 = assay: Growth inhibition of human UACC257 cells at 10 uM after 48 hrs by sulforhodamine B assay; assay type: functional; conditions: UACC-257, 48 h, read-out: GI; method in brief: as §2
SK-MEL-2 = assay: Growth inhibition of human SK-MEL-2 cells at 10 uM after 48 hrs by sulforhodamine B assay; assay type: functional; conditions: SK-MEL-2, 48 h, read-out: GI; method in brief: as §2
[4] = Growth inhibition of human Hs 578T cells at 10 uM after 48 hrs by sulforhodamine B assay; assay type: functional; conditions: read-out: GI; method in brief: as §3
UO-31 = assay: Growth inhibition of human UO31 cells at 10 uM after 48 hrs by sulforhodamine B assay; assay type: functional; conditions: UO-31, 48 h, read-out: GI; method in brief: as §2
SF-268 = assay: Growth inhibition of human SF268 cells at 10 uM after 48 hrs by sulforhodamine B assay; assay type: functional; conditions: SF-268, 48 h, read-out: GI; method in brief: as §2
ACHN = assay: Growth inhibition of human ACHN cells at 10 uM after 48 hrs by sulforhodamine B assay; assay type: functional; conditions: read-out: GI; method in brief: as §1
NCI-H23 = assay: Growth inhibition of human NCI-H23 cells at 10 uM after 48 hrs by sulforhodamine B assay; assay type: functional; conditions: NCI-H23, 48 h, read-out: GI; method in brief: as §2
U-251 = assay: Growth inhibition of human U251 cells at 10 uM after 48 hrs by sulforhodamine B assay; assay type: functional; conditions: U-251, 48 h, read-out: GI; method in brief: as §2

SMILES | inhibition of growth at 10 µM (COLO 205) [%] | inhibition of growth at 10 µM (SNB-75) [%] | inhibition of growth at 10 µM (SW-620) [%] | inhibition of growth at 10 µM (OVCAR-8) [%] | inhibition of growth at 10 µM (UACC-62) [%] | inhibition of growth at 10 µM (MCF7) [%] | inhibition of growth at 10 µM (SK-MEL-28) [%] | inhibition of growth at 10 µM (SK-MEL-5) [%] | inhibition of growth at 10 µM (SF-539) [%] | inhibition of growth at 10 µM (HT-29) [%] | inhibition of growth at 10 µM (MDA-MB-468) [%] | inhibition of growth at 10 µM (OVCAR-4) [%] | inhibition of growth at 10 µM (OVCAR-3) [%] | inhibition of growth at 10 µM (HCT-116) [%] | inhibition of growth at 10 µM [1] [%] | inhibition of growth at 10 µM [2] [%] | inhibition of growth at 10 µM (A549) [%] | inhibition of growth at 10 µM (K562) [%] | inhibition of growth at 10 µM (BT-549) [%] | inhibition of growth at 10 µM (HCT-15) [%] | further results
COc1ccccc1NS(=O)(=O)c1ccc2nc(-c3ccccc3)c(-c3ccccc3)nc2c1 | 28.9 | 31.9 | 21.5 | 24.1 | 23.4 | 31.8 | 12.7 | 61.4 | 24.7 | 63.9 | 56.8 | 30 | 13.5 | 55.7 | 19.9 | 41 | 36.5 | 45.5 | 55.1 | 44.7 | inhibition of growth at 10 µM (Malme-3M): 1.87%; inhibition of growth at 10 µM (NCI-H226): 69.9%; inhibition of growth at 10 µM (NCI-H522): 28.8%; bioavailability [3]: 100%; inhibition of growth at 10 µM (RPMI-8226): 65.7%; inhibition of growth at 10 µM (A498): 42.8%; inhibition of growth at 10 µM (UACC-257): 18.9%; inhibition of growth at 10 µM (SK-MEL-2): 25%; inhibition of growth at 10 µM [4]: 33.2%; inhibition of growth at 10 µM (UO-31): 22.8%; inhibition of growth at 10 µM (SF-268): 23.8%; inhibition of growth at 10 µM (ACHN): 13.1%; inhibition of growth at 10 µM (NCI-H23): 23%
O=S(=O)(Nc1cccc2ccccc12)c1ccc2nc(-c3ccccc3)c(-c3ccccc3)nc2c1 | 27.9 | 39.9 | 26.8 | 20.6 | 28.9 | 23 | 5.98 | 48.6 | 5.57 | 82.5 | 54.9 | 31.2 | 30.9 | 49.9 | 4.56 | 22.6 | 15.3 | 49.6 | 32.6 | 34.3 | inhibition of growth at 10 µM (Malme-3M): 9.98%; inhibition of growth at 10 µM (NCI-H226): 44%; inhibition of growth at 10 µM (NCI-H522): 47.8%; bioavailability [3]: 100%; inhibition of growth at 10 µM (RPMI-8226): 44.3%; inhibition of growth at 10 µM (A498): 31.9%; inhibition of growth at 10 µM (UACC-257): 21.7%; inhibition of growth at 10 µM (SK-MEL-2): 14.9%; inhibition of growth at 10 µM [4]: 24%; inhibition of growth at 10 µM (UO-31): 17.9%; inhibition of growth at 10 µM (SF-268): 2.78%; inhibition of growth at 10 µM (ACHN): 21.9%; inhibition of growth at 10 µM (U-251): 7.23%; inhibition of growth at 10 µM (NCI-H23): 21.3%
